Data as given in article PMC12059896 (ACS Omega, 2025).

Legend:
LNCaP cells = assay: XTT cytotoxicity assay in LNCaP cells; format: cell-based; settings: 24 h and 72 h, n = 4 (Figures 6, 7)
Summary of the method: (§1)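 Cells kept in RPMI with 10% FBS and 1% penicillin–streptomycin at 37 °C, 5% CO2. Seeded at 6 × 10^3 (LNCaP) or 3 × 10^3 (PC-3) per well, attached 24 h, then exposed to free drugs or leucine-coupled drugs. At 24 and 72 h, XTT added for 3 h at 37 °C; absorbance read at 450 nm. Controls: 0.05% DMSO and medium alone. Mean ± SD, n = 4.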

PC-3 cells [1] = assay: XTT cytotoxicity assay in PC-3 cells; format: cell-based; settings: 24 h and 72 h, n = 4 (Figures 6, 7)
Summary of the method: as §1

[2] = cited from earlier work
PC-3 cells [3] = settings: PC-3 cells do not express PSA; ref 10 (Bakthavatsalam et al. 2020); cited from earlier work

Row | Molecule | cytotoxicity of drug compared with its leucine conjugate, LNCaP (LNCaP cells) | cytotoxicity of drug compared with its leucine conjugate, PC-3 (PC-3 cells [1]) | potency relative to CPT-11 in inducing antitumor activity [2] | cytotoxicity in PC-3 cells (PC-3 cells [3])
1 | COC1C(=O)C2(C)C(OC)CC3OCC3(OC(C)=O)C2C(OC(=O)c2ccccc2)C2(O)CC(OC(=O)C(OC(=O)C(N)CC(C)C)C(NC(=O)OC(C)(C)C)c3ccccc3)C(C)=C1C2(C)C [L-cabazitaxel, NH2-Leu-Cabazitaxel] | comparable cytotoxicity | comparable cytotoxicity |  | 
2 | CCc1c2c(nc3ccc(O)cc13)-c1cc3c(c(=O)n1C2)COC(=O)C3(CC)OC(=O)C(N)CC(C)C (stereo not shown) [L–SN–38, NH2-Leu–SN–38] | comparable cytotoxicity | comparable cytotoxicity |  | 
3 | CCc1c2c(nc3ccc(O)cc13)-c1cc3c(c(=O)n1C2)COC(=O)[C@]3(O)CC [SN-38, 7-Ethyl-10-hydroxycamptothecin] | comparable cytotoxicity | comparable cytotoxicity | 100- to 1000 fold | 
4 | CO[C@H]1C(=O)[C@]2(C)[C@@H](OC)C[C@H]3OC[C@@]3(OC(C)=O)[C@H]2[C@H](OC(=O)c2ccccc2)[C@]2(O)C[C@H](OC(=O)[C@H](O)[C@@H](NC(=O)OC(C)(C)C)c3ccccc3)C(C)=C1C2(C)C [cabazitaxel] | comparable cytotoxicity | comparable cytotoxicity |  | 
5 | Ac-HSSKLQL-PAB-dithiocarbamate |  |  |  | demonstrated cytotoxicity in PC-3 cells
